# Test results taken from ChEMBL document CHEMBL1275556, “High prevalence of plasmid-mediated quinolone resistance genes qnr and aac(6')-Ib-cr in clinical isolates of Enterobacteriaceae from nine teaching hospitals in China” (2008).
# How the values were obtained:
# Enterobacter cloacae [1] = assay: Antimicrobial activity against aac(6')-Ib-cr-negative Enterobacter cloacae FJ67 harboring […] and qnrS genes by agar dilution method in presence of clavulanic acid; format: functional
# Procedure, shortened: (§1)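 MICs were determined by the CLSI agar dilution method (M7-A7) and interpreted against CLSI M100-S17 breakpoints.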
# Citrobacter freundii [2] = assay: Antimicrobial activity against aac(6')-Ib-cr-positive Citrobacter freundii JS33 harboring GyrA T83I mutant, wild-type ParC, GyrB, qnrA and qnrB genes by agar dilution method; format: functional; procedure, shortened: as §1
# Enterobacter cloacae [3] = assay: Antimicrobial activity against aac(6')-Ib-cr-negative Enterobacter cloacae WH42T harboring qnrA gene by agar dilution method in presence of clavulanic acid; format: functional
# Procedure, shortened: (§2)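 Transconjugants came from conjugation of qnr and/or aac(6')-Ib-cr-carrying donors with azide-resistant E. coli J53. […] MICs were determined by CLSI agar dilution (M7-A7) and interpreted by M100-S17.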
# Citrobacter freundii [4] = assay: Antimicrobial activity against aac(6')-Ib-cr-positive Citrobacter freundii TJ15 harboring GyrA T83I, ParC S80I mutant, wild-type GyrB, qnrB genes by agar dilution method in presence of clavulanic acid; format: functional
# Procedure, shortened: (§3)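 MICs were determined by CLSI agar dilution (M7-A7) and interpreted by CLSI M100-S17 breakpoints. The curator's line names the β-lactamase inhibitor added.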
# Klebsiella pneumoniae [5] = assay: Antimicrobial activity against aac(6')-Ib-cr-positive Klebsiella pneumoniae GZ40 harboring GyrA S83I, ParC S80I mutant, wild-type GyrB and qnrB genes by agar dilution method; format: functional; procedure, shortened: as §1
# Klebsiella pneumoniae [6] = assay: Antimicrobial activity against aac(6')-Ib-cr-negative Klebsiella pneumoniae SY22 harboring GyrA S83I, ParC S80I mutant, wild-type GyrB and qnrS genes by agar dilution method; format: functional; procedure, shortened: as §1
# Citrobacter freundii [7] = assay: Antimicrobial activity against aac(6')-Ib-cr-positive Citrobacter freundii JS33T harboring qnrA gene by agar dilution method in presence of clavulanic acid; format: functional; procedure, shortened: as §2
# Klebsiella pneumoniae [8] = assay: Antimicrobial activity against aac(6')-Ib-cr-positive Klebsiella pneumoniae SY26 harboring GyrA S83I, ParC S80I mutant, wild-type GyrB and qnrB genes by agar dilution method; format: functional
# Procedure, shortened: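 MICs were determined on clinical isolates by CLSI agar dilution (M7-A7) and interpreted against CLSI M100-S17 breakpoints.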
# Enterobacter cloacae [9] = assay: Antimicrobial activity against aac(6')-Ib-cr-negative Enterobacter cloacae FJ61T harboring qnrS gene by agar dilution method in presence of clavulanic acid; format: functional; procedure, shortened: as §2
# Klebsiella pneumoniae [10] = assay: Antimicrobial activity against aac(6')-Ib-cr-positive Klebsiella pneumoniae SY26T harboring wild-type GyrA, ParC, GyrB and qnrB genes by agar dilution method in presence of clavulanic acid; format: functional; procedure, shortened: as §2
# Escherichia coli [11] = assay: Antimicrobial activity against Escherichia coli J53 harboring wild-type GyrA, ParC, GyrB genes by agar dilution method
# Citrobacter freundii [12] = assay: Antimicrobial activity against aac(6')-Ib-cr-negative Citrobacter freundii JN64 harboring GyrA T83I, wild-type ParC, GyrB and qnrA genes by agar dilution method in presence of clavulanic acid; format: functional; procedure, shortened: as §1
# Enterobacter cloacae [13] = assay: Antimicrobial activity against aac(6')-Ib-cr-negative Enterobacter cloacae GZ47T harboring qnrB gene by agar dilution method in presence of clavulanic acid; format: functional; procedure, shortened: as §1
# Klebsiella pneumoniae [14] = assay: Antimicrobial activity against aac(6')-Ib-cr-positive Klebsiella pneumoniae SY26T harboring wild-type GyrA, ParC, GyrB and qnrB genes by agar dilution method; format: functional
# Procedure, shortened: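 Transconjugants were made by conjugating a qnr/aac(6')-Ib-cr donor with azide-resistant E. coli J53. MICs were read by CLSI agar dilution (M7-A7) and interpreted per M100-S17.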
# Enterobacter cloacae [15] = assay: Antimicrobial activity against aac(6')-Ib-cr-negative Enterobacter cloacae SH39T harboring qnrA gene by agar dilution method; format: functional
# Escherichia coli [16] = assay: Antimicrobial activity against aac(6')-Ib-cr-positive Escherichia coli FJ3 harboring GyrA S83L, ParC S80R mutant, wild-type GyrB and qnrB genes by agar dilution method in presence of clavulanic acid; format: functional; procedure, shortened: as §3
# Citrobacter freundii [17] = assay: Antimicrobial activity against aac(6')-Ib-cr-positive Citrobacter freundii JN1T by agar dilution method in presence of clavulanic acid; format: functional; procedure, shortened: as §2
# Citrobacter freundii [18] = assay: Antimicrobial activity against aac(6')-Ib-cr-positive Citrobacter freundii PU55 harboring GyrA T83I, ParC S80I mutant, wild-type GyrB, qnrA genes by agar dilution method; format: functional; procedure, shortened: as §1
# Klebsiella pneumoniae [19] = assay: Antimicrobial activity against aac(6')-Ib-cr-positive Klebsiella pneumoniae GZ40 harboring GyrA S83I, ParC S80I mutant, wild-type GyrB and qnrB genes by agar dilution method in presence of clavulanic acid; format: functional
# Procedure, shortened: (§4)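 MICs measured by CLSI agar dilution (M7-A7) and interpreted against CLSI M100-S17 breakpoints. Strains were clinical Enterobacteriaceae isolates or the azide-resistant E. coli J53 recipient.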
# Enterobacter cloacae [20] = assay: Antimicrobial activity against aac(6')-Ib-cr-negative Enterobacter cloacae WH42 harboring wild-type GyrA, ParC, GyrB and qnrA genes by agar dilution method in presence of clavulanic acid; format: functional; procedure, shortened: as §1
# Citrobacter freundii [21] = assay: Antimicrobial activity against aac(6')-Ib-cr-positive Citrobacter freundii JN1 harboring GyrA T83I, ParC S80I mutant, wild-type GyrB and qnrA genes by agar dilution method in presence of Tazobactam; format: functional; procedure, shortened: as §3
# Enterobacter cloacae [22] = assay: Antimicrobial activity against aac(6')-Ib-cr-negative Enterobacter cloacae SH39 harboring GyrA S83I, ParC S80I mutant, wild-type GyrB and qnrA genes by agar dilution method in presence of Tazobactam; format: functional; procedure, shortened: as §1
# Enterobacter cloacae [23] = assay: Antimicrobial activity against aac(6')-Ib-cr-negative Enterobacter cloacae WH42 harboring wild-type GyrA, ParC, GyrB and qnrA genes by agar dilution method in presence of Tazobactam; format: functional; procedure, shortened: as §4
# Enterobacter cloacae [24] = assay: Antimicrobial activity against aac(6')-Ib-cr-negative Enterobacter cloacae FJ61T harboring qnrS gene by agar dilution method in presence of Tazobactam; format: functional; procedure, shortened: as §1
# Citrobacter freundii [25] = assay: Antimicrobial activity against aac(6')-Ib-cr-negative Citrobacter freundii JN64 harboring GyrA T83I, wild-type ParC, GyrB and qnrA genes by agar dilution method in presence of Tazobactam; format: functional; procedure, shortened: as §1
# Escherichia coli [26] = assay: Antimicrobial activity against aac(6')-Ib-cr-negative Escherichia coli PU12T harboring wild-type GyrA, GyrB, ParC and qnrS genes by agar dilution method in presence of Tazobactam; format: functional
# Procedure, shortened: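 Transconjugants came from conjugation of qnr and/or aac(6')-Ib-cr donors into azide-resistant E. coli J53. […] MICs were measured by CLSI agar dilution (M7-A7) and interpreted per M100-S17.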
# Klebsiella pneumoniae [27] = assay: Antimicrobial activity against aac(6')-Ib-cr-positive Klebsiella pneumoniae GZ40T harboring qnrB gene by agar dilution method in presence of Tazobactam; format: functional; procedure, shortened: as §1
# Enterobacter cloacae [28] = assay: Antimicrobial activity against aac(6')-Ib-cr-negative Enterobacter cloacae FJ67 harboring […] and qnrS genes by agar dilution method in presence of Tazobactam; format: functional; procedure, shortened: as §1
# Enterobacter cloacae [29] = assay: Antimicrobial activity against aac(6')-Ib-cr-negative Enterobacter cloacae FJ67T harboring qnrS gene by agar dilution method in presence of Tazobactam; format: functional; procedure, shortened: as §1
# Enterobacter cloacae [30] = assay: Antimicrobial activity against aac(6')-Ib-cr-positive Enterobacter cloacae FJ63 harboring GyrA S83I, GyrA D87A, ParC S80I mutant, wild-type GyrB and qnrS genes by agar dilution method in presence of Tazobactam; format: functional; procedure, shortened: as §1
smiles,measurement,setting,value
CO/N=C(\C(=O)N[C@@H]1C(=O)N2C(C(=O)O)=C(COC(C)=O)CS[C@H]12)c1csc(N)n1 [CEFOTAXIME],MIC,Enterobacter cloacae [1],0.25 µg/mL
same,MIC,Citrobacter freundii [2],8 µg/mL
same,MIC,Enterobacter cloacae [3],0.032 µg/mL
same,MIC,Citrobacter freundii [4],16 µg/mL
same,MIC,Klebsiella pneumoniae [5],> 256 µg/mL
same,MIC,Klebsiella pneumoniae [6],2 µg/mL
same,MIC,Citrobacter freundii [7],0.032 µg/mL
same,MIC,Klebsiella pneumoniae [8],8 µg/mL
same,MIC,Enterobacter cloacae [9],0.032 µg/mL
same,MIC,Klebsiella pneumoniae [10],0.032 µg/mL
same,MIC,Escherichia coli [11],0.032 µg/mL
same,MIC,Citrobacter freundii [12],128 µg/mL
same,MIC,Enterobacter cloacae [13],0.5 µg/mL
same,MIC,Klebsiella pneumoniae [14],4 µg/mL
same,MIC,Enterobacter cloacae [15],0.032 µg/mL
same,MIC,Escherichia coli [16],0.032 µg/mL
same,MIC,Citrobacter freundii [17],0.032 µg/mL
same,MIC,Citrobacter freundii [18],128 µg/mL
same,MIC,Klebsiella pneumoniae [19],0.5 µg/mL
same,MIC,Enterobacter cloacae [20],256 µg/mL
CCN1CCN(C(=O)N[C@@H](C(=O)N[C@@H]2C(=O)N3[C@@H]2SC(C)(C)[C@@H]3C(=O)O)c2ccccc2)C(=O)C1=O [PIPERACILLIN],MIC,Citrobacter freundii [21],16 µg/mL
same,MIC,Enterobacter cloacae [22],2 µg/mL
same,MIC,Enterobacter cloacae [23],64 µg/mL
same,MIC,Enterobacter cloacae [24],1 µg/mL
same,MIC,Citrobacter freundii [25],> 256 µg/mL
same,MIC,Escherichia coli [26],1 µg/mL
same,MIC,Klebsiella pneumoniae [27],1 µg/mL
same,MIC,Enterobacter cloacae [28],1 µg/mL
same,MIC,Enterobacter cloacae [29],1 µg/mL
same,MIC,Enterobacter cloacae [30],> 256 µg/mL
